Screening results as filed in PubChem BioAssay.
IMP-1 inh: blocks Pseudomonas aeruginosa IMP-1 metallo-beta-lactamase. purified IMP-1, nitrocefin hydrolysis, epi-absorbance fluorescence. inhibition, % at 5.6 µM. actives 0.45% (n = 290,000). AID 1556;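 active = inhibition above the mean plus 3 SD of all compounds in the same screening run, cut at about 4.5% in these data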
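Assay system: purified IMP-1; Quantity: IMP-1 0.2 nM before substrate addition; Medium: HEPES buffer pH 7.1 with ZnSO4 and Brij 35; Incubation: 15 min enzyme–compound preincubation, then 25 min nitrocefin reaction, 25 °C; Signal: fluorescence quenching readout, ex 480/em 530 nm; Controls: DMSO with and without IMP-1; Repeats: singlicate testing.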
DNA FID counter-1: counter-screen for HCV NS3 helicase inhibitors: DNA intercalator displacement. AID 1845. actives 0.17% (n = 290,000). inhibition, % at 7.9 µM. DNA fluorescent intercalator displacement, fluorescence;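 note: higher means more ethidium bromide displaced from hairpin DNA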
VIM-2 inhibitor: blocks Pseudomonas aeruginosa VIM-2 metallo-beta-lactamase; purified VIM-2, nitrocefin hydrolysis, epi-absorbance fluorescence; inhibition, % at 5.6 µM; actives 0.89% (n = 290,000);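 active = inhibition above the mean of all tested compounds plus 3 SD, cutoff set per screening run, cut at about 7.5% in these data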;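 note: red hydrolysis product quenches plate fluorescence so inhibitors raise well fluorescence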
NS3 helicase inh: inhibitors of Hepatitis C virus NS3 helicase. NS3 helicase DNA unwinding, Cy5 molecular beacon fluorescence. inhibition, % at 10.9 µM. actives 0.56% (n = 290,000). AID 1800;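 active = inhibition above the mean of all tested compounds plus 3 SD, set per campaign, cut at about 35% in these data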
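Compound dosing – single dose, 10.9 µM nominal final, DMSO 0.8% final · System – NS3 helicase fragment of HCV · Buffer or medium – MOPS pH 6.5, MgCl2, DTT, Tween20, BSA · Signal – Cy5 beacon fluorescence read at start and 1 h · Also added – annealed dual-labelled DNA beacon duplex, ATP-started · Schedule – 1 h at 25 °C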
NS3 hel confirm: HCV NS3 helicase inhibition, confirmation assay | shares compounds with NS3 helicase inh | NS3 helicase DNA unwinding, Cy5 molecular beacon fluorescence | inhibition, % at 10.9 µM | actives 31% (n = 1,600) | AID 1943;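 active = inhibition above the mean of all tested compounds plus 3 SD, cutoff set per campaign, cut at about 36% in these data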
DNA FID counter-2: intercalator displacement, NS3 helicase counter-screen. shares compounds with NS3 helicase inh. DNA fluorescent intercalator displacement, fluorescence. inhibition, % at 7.9 µM. actives 4% (n = 1,600). AID 1945;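 note: higher means more displacement of ethidium bromide from the DNA hairpin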
FID counter DR: displaces fluorescent intercalator from DNA, HCV helicase counter-screen. shares compounds with NS3 helicase inh. AID 2172. 120 tested, under 10 active. fluorescent intercalator displacement from DNA, fluorescence. IC50, µM; call rule not given here
Hits are given with their value; 0 = inactive; - = no result given. Shown are actives, neighbours in structure and some others; about 1.9% of the full set was active somewhere. Cut-off read from the data, not from the text of the source, unless noted: active = inhibition above about 37%; inactive = the rest.

SMILES	IMP-1 inh	DNA FID counter-1	VIM-2 inhibitor	NS3 helicase inh	NS3 hel confirm	DNA FID counter-2	others
COc1ccc(NC(=S)NNc2ccc(S(=O)(=O)Nc3ccccc3C(=O)O)cc2[N+](=O)[O-])cc1	0	0	0	40	83	0
COc1cc(/C=C2/SC(=S)N(Cc3ccccc3)C2=O)ccc1OS(C)(=O)=O	0	0	0	0	-	-
CCOC(=O)c1cc(-c2ccc(/C=C3/C(=O)NC(=O)C(C#N)=C3C)o2)ccc1Cl	0	0	0	50	71	75
COc1ccc(CCNC(=O)C2CC(=O)N(C3CCCCC3)C2)cc1OC (configuration not stated)	0	0	0	95.5	0	0
Nc1ncnc(Nc2ccc(F)cc2)n1	0	0	0	0	-	-
CC(=O)C1=C(O)C(=O)N(c2cc(C(C)(C)C)on2)C1c1ccc(Br)cc1 (configuration not stated)	0	0	0	38	68	0
CNC(=O)NC(=O)CSc1cccc(C(F)(F)F)c1	0	0	0	0	-	-
CC[C@H]1OC(=O)[C@H](C)[C@@H](O[C@H]2C[C@@](C)(OC)[C@@H](O)[C@H](C)O2)[C@H](C)[C@@H](O[C@@H]2O[C@H](C)C[C@H](N(C)C)[C@H]2O)[C@](C)(O)C[C@@H](C)C(=O)[C@H](C)[C@@H](O)[C@]1(C)O	0	0	0	47	75	0
COc1cccc(NS(=O)(=O)c2ccc3c(c2)C2C=CCC2C(c2ccc(C(=O)O)cc2)N3)c1 (configuration not stated)	22.3	0	0	43.0	52.3	41.9
COc1ccc(OCC(=O)NNC(=S)NC(=O)C2CCCCC2)cc1	0	0	0	0	-	-
O=C(NCCCO)Nc1ccc2nc(-c3ccco3)c(-c3ccco3)nc2c1	0	0	0	0	-	-
C=CCn1c(O)c(N=O)c2cc(C)ccc21	0	0	0	0	-	-
CC(C)C[C@H](NC(=O)N1CC(=O)Nc2ccccc21)C(=O)N[C@@H](Cc1ccccc1)C(=O)O	0	0	0	0	-	-
O=C1CSC(=Nc2cccc([N+](=O)[O-])c2)N1	0	0	0	0	-	-
c1ccc2c(Cn3ccnc3)c[nH]c2c1	0	0	0	0	-	-
O=C(CCC(=O)NCc1ccccc1)NCc1ccccc1	0	0	0	48	0	0
CCc1nc2c(sc3nc4c(cc32)COC(C)(C)C4)c(=O)n1Cc1ccccc1	0	0	0	0	-	-
O=C(Cn1c(=O)c2sccc2n(Cc2cccc([N+](=O)[O-])c2)c1=O)NCCc1ccccc1	0	0	0	44.4	0	0
Cc1ccc(C(CCN(Cc2ccccc2)C(=O)c2ccco2)c2ccco2)cc1 (configuration not stated)	0	0	0	54	55	0	FID counter DR=0
COc1cc(/C=C2/SC(=S)N(Cc3ccccc3)C2=O)ccc1OCC(=O)O	0	0	0	37	0	0
CCOc1ccc(N(CC(=O)NCc2ccccc2Cl)S(=O)(=O)c2c(C)noc2C)cc1	0	0	0	40	0	0
Cc1cccc(Nc2nnc(SC/C(O)=C(\C#N)c3nc4ccccc4[nH]3)s2)c1C	0	0	0	48.0	0	0
CC(=O)Oc1ccc(C23CC4CC(CC(C4)C2)C3)cc1C(=O)O	0	0	0	40	0	0
Cc1ccc2oc(=O)c3cc(C(=O)NCCN4CCc5ccccc5C4)sc3c2c1	0	0	0	0	-	-
CCOC(=O)C(=CNc1cc(Cl)c(-c2ccco2)c(Cl)c1)C(=O)OCC	6.1	0	0	46	0	0
SMILES	IMP-1 inh	DNA FID counter-1	VIM-2 inhibitor	NS3 helicase inh	NS3 hel confirm	DNA FID counter-2	others
CCN(CC)C(=O)CSc1nc(O)c(Cc2ccccc2)c(=O)n1-c1ccc(C)cc1	0	0	0	0	-	-
O=C(Nc1ccccc1N1CCOCC1)c1cccnc1Cl	47.2	46.8	0	53.3	0	0
CCN1CCN(c2nnc(-c3ccccc3)c3ccccc23)CC1	0	0	0	0	-	-
Fc1cccc(NC(=S)NCCN2CCOCC2)c1	0	0	0	0	-	-
Cc1ccc(N2NC(=O)/C(=C/c3ccc(-c4ccc(Cl)c(C(=O)O)c4)o3)C2=O)cc1	0	0	0	0	-	-
COC(=O)Nc1ccc(S(=O)(=O)N2CCC(C(=O)NC3CCCCC3)CC2)cc1	0	0	0	0	-	-
COc1cc(C(=O)NNC(=S)Nc2ccc(S(N)(=O)=O)cc2)cc(OC)c1OC	0	0	0	0	-	-
CCc1nc2c(sc3nc4c(cc32)COC(C)(C)C4)c(=O)n1Cc1ccco1	0	0	0	39.5	0	0
N#C/C(=C/c1ccc(Br)o1)C(N)=S	0	0	0	36.6	0	0
COc1ccc(Oc2nc(C(F)(F)F)nc3ccccc23)cc1	0	0	0	0	-	-
CC(=O)N1c2ccc(S(=O)(=O)N3CCCC3C(=O)NCc3ccccc3Cl)cc2CC1C (configuration not stated)	0	0	0	0	-	-
CCO[C@@H]1OC(C(=O)O)=C[C@H](C2CC2)[C@H]1CCCO	0	0	0	0	-	-
CC(CCC(=O)O)C1CCC2C3CCC4C[C@H](O)CCC4(C)C3CC(=O)C12C (some centres not stated)	0	0	0	40	0	0
CCOC(=O)c1c(N2C(=O)Nc3ccccc3N2O)sc2c1CCCCC2	0	0	0	46.6	74.5	0
CCc1ccc(NC(=O)Nc2cccs2)cc1	0	0	0	43.9	0	0
O=C(O)c1ccc2c(c1)[C@@H]1C=CC[C@@H]1[C@H](c1ccccn1)N2	5.6	0	0	59.4	60.0	0
Cc1ncc(CO)c2c1Oc1nc(-c3ccccc3)nc(SCC(=O)N3CCCCC3)c1C2	0	0	0	0	-	-
Cc1cc(NC(=O)CC(C)C)c(=O)n(Cc2cccc(F)c2)c1	0	0	0	38.9	0	0
CC1=C(C#N)C(=O)NC(=O)/C1=C\c1ccc(-c2ccc(C)cc2[N+](=O)[O-])o1	0	0	0	40	63	49
CCOC(=O)c1cc2c(=O)n3ccccc3nc2n(Cc2ccco2)c1=NC(=O)c1ccc(OC)cc1OC	0	0	0	51	0	0
CN1CCN(S(=O)(=O)c2ccc(N3CCN(C(c4ccccc4)c4ccccc4)CC3)nc2)CC1	0	0	0	43	0	51
O=C(O)CCn1cc(C(=O)O)c(-c2ccccc2)n1	0	0	0	45.0	0	0
CCc1nc(OCc2ccco2)c2sc3nc4c(cc3c2n1)COC(C)(C)C4	0	0	0	47.9	0	0
Cc1c(Cl)cccc1NC(=O)CSc1sc2c(O)cc(=O)[nH]c2c1C#N	0	0	0	37	0	0
